In ChEMBL document CHEMBL4354811, “Discovery of Novel Aryl Carboxamide Derivatives as Hypoxia-Inducible Factor 1α Signaling Inhibitors with Potent Activities of Anticancer Metastasis” (J Med Chem, 2019):
Active and inactive are the calls of the source. No cut-off for these calls is given here.

Key:
[1] = target: Hypoxia-inducible factor 1-alpha (Homo sapiens) (UniProt Q16665); assay: Inhibition of HIF1alpha transcriptional activity in hypoxia-induced human HCCLM3 cells co-transfected with luciferase reporter plasmid containing five copies of HREs and pRL-SV40 plasmid encoding Renilla luciferase at 10 uM incubated with compound under normoxia for 1 hr followed by hypoxia induction and measured after 24 hrs by HRE-dependent dual luciferase reporter gene assay relative to control
In short: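 LM3 cells co-transfected with firefly luciferase reporter carrying five HRE copies plus pRL-SV40 Renilla plasmid; after transfection treated and kept under hypoxia; firefly luminescence normalized to Renilla. Single-point inhibition rate at 10 μM; IC50 for selected compounds.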

[2] = Cytotoxicity against human HCCLM3 cells assessed as reduction in cell viability incubated for 48 hrs by MTT assay; format: cell-based
[3] = species: Danio rerio; assay: Antiangiogenic activity in […]/EGFP transgenic zebrafish embryo assessed as destruction of subintestinal vessel at 0.5 uM incubated for 24 hrs by confocal microscopic method; format: functional, organism-based
In short: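 Transgenic zebrafish with GFP-labeled vascular endothelium; embryos selected, […], exposed 24 h to 0.5 or 1 μM (DMSO vehicle, n = 10; apatinib 0.5 μM reference); SIVs imaged by confocal microscopy and counted per field; means ± SD, three independent experiments.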

[4] = tested on: HCCLM3; assay: Inhibition of HIF1alpha accumulation in hypoxia-induced human HCCLM3 cells at 10 uM incubated with compound under normoxia for 1 hr followed by hypoxia induction and measured after 24 hrs by Western blot analysis; format: functional, cell-based
In short: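 LM3 cells treated at 10 μM under hypoxia; HIF-1α protein by western blot, LW6 as reference.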

Sequence of Hypoxia-inducible factor 1-alpha (Homo sapiens) (Q16665 whole entry, looked up): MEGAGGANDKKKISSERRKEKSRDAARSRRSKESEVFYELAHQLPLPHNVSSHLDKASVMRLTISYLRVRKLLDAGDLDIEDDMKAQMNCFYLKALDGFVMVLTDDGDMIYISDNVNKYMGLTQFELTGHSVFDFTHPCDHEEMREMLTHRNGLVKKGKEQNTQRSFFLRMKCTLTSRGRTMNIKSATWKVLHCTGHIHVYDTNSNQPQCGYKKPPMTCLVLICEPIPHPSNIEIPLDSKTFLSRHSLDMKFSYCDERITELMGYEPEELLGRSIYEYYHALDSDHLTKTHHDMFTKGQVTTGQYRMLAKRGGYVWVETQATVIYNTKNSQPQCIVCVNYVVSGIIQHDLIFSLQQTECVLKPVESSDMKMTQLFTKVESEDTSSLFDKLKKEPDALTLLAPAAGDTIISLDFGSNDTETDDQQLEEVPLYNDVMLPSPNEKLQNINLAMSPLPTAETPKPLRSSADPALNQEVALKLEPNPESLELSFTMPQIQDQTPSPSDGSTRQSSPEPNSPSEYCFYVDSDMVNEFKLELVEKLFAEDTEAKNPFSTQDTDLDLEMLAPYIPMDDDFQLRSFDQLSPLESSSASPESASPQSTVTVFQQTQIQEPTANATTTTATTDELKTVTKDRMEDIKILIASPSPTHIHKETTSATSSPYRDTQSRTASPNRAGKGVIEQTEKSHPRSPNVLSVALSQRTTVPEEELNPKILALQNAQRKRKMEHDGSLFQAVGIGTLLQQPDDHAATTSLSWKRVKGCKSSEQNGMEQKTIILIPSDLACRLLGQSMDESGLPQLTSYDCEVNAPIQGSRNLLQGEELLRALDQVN

## O=C(NCCc1ccccc1F)c1ccc(-c2ccccc2)cn1
[1]
  inhibition: 91.4%
[2]
  CC50 at 48 h: > 50 µM

## N#Cc1ccc(-c2ccc(C(=O)NCCc3ccccc3F)nc2)cc1
[1]
  inhibition: 13.1%

## O=C(NCCc1ccccc1Cl)c1csc(-c2ccccc2)n1
[1]
  inhibition: 54.1%

## O=C(NCCc1ccccc1Cl)c1cc(-c2ccccc2)ncn1
[1]
  inhibition: 56.7%

## O=C(NCCc1ccncc1)c1ccc(-c2ccccc2)cc1
[1]
  inhibition: 42%

## O=C(NCCc1ccccc1F)c1ccc(-c2ccsc2)cn1
[1]
  inhibition: 88.2%
[2]
  CC50 at 48 h: > 50 µM

## Cc1ccc(C(=O)NCCc2ccccc2Cl)cc1
[1]
  inhibition: 45.3%

## Cc1ccc(C(=O)NCCc2ccccc2Cl)o1
[1]
  inhibition: 17.4%

## O=C(NCCc1ccncc1)c1nc(-c2ccccc2)no1
[1]
  inhibition: 36.9%

## O=C(NCCc1ccncc1)c1csc(-c2cccnc2)n1
[1]
  inhibition: 33.9%

## Cc1ccc(C(=O)NCCc2ccncc2)o1
[1]
  inhibition: 12.8%

## O=C(NCCc1ccccc1F)c1ccc(-c2ccc(F)cc2)cn1
[1]
  inhibition: 41.2%

## O=C(NCCc1ccc(O)cc1)c1ccc(-c2ccccc2)cn1
[1]
  inhibition: 36.9%

## O=C(NCCc1ccccc1F)c1ccc(-c2ccncc2)cn1
[1]
  inhibition: 57.5%

## Cc1cccc(C(=O)NCCc2ccncc2)n1
[1]
  inhibition: 36.4%

## Cc1nc(C(=O)NCCc2ccccc2Cl)cs1
[1]
  inhibition: 42.7%

## Cc1cccc(C(=O)NCCc2ccccc2Cl)n1
[1]
  inhibition: 37.3%

## O=C(NCCc1ccccc1Cl)c1ccc(-c2ccccc2)cc1
[1]
  inhibition: 77.2%
[2]
  CC50 at 48 h: > 50 µM

## N#CC1(c2ccc(NC(=O)c3cccnc3NCc3ccncc3)cc2)CCCC1
[3]
  Activity: Active

## O=C(NCCc1ccccc1Cl)c1ncc(-c2ccccc2)o1
[1]
  inhibition: 52.3%

## O=C(NCCc1ccncc1)c1coc(-c2ccccc2)n1
[1]
  inhibition: 38.7%

## O=C(NCCc1ccc(Cl)cc1)c1ccc(-c2ccccc2)cn1
[1]
  inhibition: 58.2%

## O=C(NCCc1ccccc1Cl)c1ccc(-c2ccccc2)cn1
[1]
  inhibition: 68.4%
[2]
  CC50 at 48 h: > 50 µM

## Cc1nc(C(=O)NCc2ccccc2)cs1
[1]
  inhibition: 3.1%

## Nc1ccc(CCNC(=O)c2ccc(-c3ccccc3)cn2)cc1
[1]
  inhibition: 60.2%
[2]
  CC50 at 48 h: > 50 µM

## O=C(NCCc1ccccc1Cl)c1csc(-c2cccnc2)n1
[1]
  inhibition: 21.6%

## O=C(NCCc1ccncc1)c1ncc(-c2ccccc2)o1
[1]
  inhibition: 53.5%

## O=C(NCCc1ccccc1Cl)c1nnc(-c2ccccc2)o1
[1]
  inhibition: 41.8%

## Cc1ccc(CCNC(=O)c2ccc(-c3ccccc3)cn2)cc1
[1]
  inhibition: 31.8%

## Cc1nc(C(=O)NCCc2ccccc2)cs1
[1]
  inhibition: 21.2%
[4]
  HIF-1α accumulation inhibition (qualitative): Active

## O=C(NCCc1ccccn1)c1ccc(-c2ccccc2)cn1
[1]
  inhibition: 43.7%

## O=C(NCCc1ccc([N+](=O)[O-])cc1)c1ccc(-c2ccccc2)cn1
[1]
  inhibition: 40.2%

## O=C(NCCc1ccccc1F)c1ccc(-c2ccco2)cn1
[1]
  inhibition: 57.2%

## O=C(NCCc1ccc(F)cc1)c1ccc(-c2ccccc2)cn1
[1]
  inhibition: 46.1%

## O=C(NCCc1ccccc1F)c1ccc(-c2ccoc2)cn1
[1]
  inhibition: 73.4%
[4]
  HIF-1α accumulation inhibition (qualitative): Active
[2]
  CC50 at 48 h: > 50 µM

## O=C(NCCc1ccncc1)c1nccc(-c2ccccc2)n1
[1]
  inhibition: 61.5%
[2]
  CC50 at 48 h: > 50 µM

## O=C(NCCc1cccc(F)c1)c1ccc(-c2ccccc2)cn1
[1]
  inhibition: 58.7%

## O=C(NCCc1ccncc1)c1ccc(-c2ccccc2)nc1
[1]
  inhibition: 47.4%

## O=C(NCCc1ccccc1Cl)c1noc(-c2ccccc2)n1
[1]
  inhibition: 40.5%

## O=C(NCCc1ccncc1)c1csc(-c2ccncc2)n1
[1]
  inhibition: 19.9%

## Cc1nc(C(=O)NCCCc2ccccc2)cs1
[1]
  inhibition: 6.5%

## O=C(NCCc1ccccc1F)c1ccc(-c2cccc(O)c2)cn1
[1]
  inhibition: 0.3%

## Cc1nc(C(=O)NCCc2cccc(Cl)c2)cs1
[1]
  inhibition: 1.2%

## Cc1nc(C(=O)NCCc2ccc(Cl)cc2)cs1
[1]
  inhibition: 0.6%

## O=C(NCCc1ccncc1)c1csc(-c2ccccc2)n1
[1]
  inhibition: 48.7%

## O=C(NCCc1ccncc1)c1ccc(-c2ccccc2)cn1
[1]
  inhibition: 60.7%
[2]
  CC50 at 48 h: > 50 µM

## O=C(NCCc1ccccc1)c1ccc(-c2ccccc2)cn1
[1]
  inhibition: 82.2%
[2]
  CC50 at 48 h: > 50 µM

## Cc1ccc(C(=O)NCCc2ccncc2)cc1
[1]
  inhibition: 3.1%

## O=C(NCCc1ccccc1F)c1ccc(-c2ccccc2F)cn1
[1]
  inhibition: 83.8%
[2]
  CC50 at 48 h: > 50 µM

## O=C(NCCc1ccccc1Cl)c1csc(-c2ccncc2)n1
[1]
  inhibition: 18.4%

## Cc1nc(C(=O)NCCc2ccncc2)cs1
[1]
  inhibition: 31.3%

## O=C(NCCc1ccccc1F)c1ccc(-c2cccc(F)c2)cn1
[1]
  inhibition: 55.3%

## COc1ccc(-c2ccc(C(=O)NCCc3ccccc3F)nc2)cc1
[1]
  inhibition: 45.6%

## Cc1nc(C(=O)NCCc2cccnc2)cs1
[1]
  inhibition: 2.4%

## O=C(NCCc1ccccc1F)c1ccc(-c2ccc(O)cc2)cn1
[1]
  inhibition: 33.2%

## O=C(NCCc1ccccc1F)c1ccc(-c2cn[nH]c2)cn1
[1]
  inhibition: 29.5%
[4]
  HIF-1α accumulation inhibition (qualitative): Active

## O=C(NCCc1ccccc1Cl)c1nc(-c2ccccc2)no1
[1]
  inhibition: 44.1%

## COC(=O)c1ccc(O)c(NC(=O)COc2ccc(C34CC5CC(CC(C5)C3)C4)cc2)c1
[1]
  inhibition: 73.5%
[4]
  HIF-1α accumulation inhibition (qualitative): Active
[2]
  CC50 at 48 h: > 50 µM

## O=C(NCCc1ccccc1F)c1ccc(-c2ccccc2O)cn1
[1]
  inhibition: 43.6%

## O=C(NCCc1cccc(Cl)c1)c1ccc(-c2ccccc2)cn1
[1]
  inhibition: 64.6%
[2]
  CC50 at 48 h: > 50 µM

## O=C(NCCc1ccncc1)c1nnc(-c2ccccc2)o1
[1]
  inhibition: 67.3%
[2]
  CC50 at 48 h: > 50 µM

## O=C(NCCc1ccccc1Cl)c1coc(-c2ccccc2)n1
[1]
  inhibition: 51.4%

## N#Cc1cccc(-c2ccc(C(=O)NCCc3ccccc3F)nc2)c1
[1]
  inhibition: 44.5%

## Cc1nc(C(=O)NCCc2ccccn2)cs1
[1]
  inhibition: 5.1%

## O=C(NCCc1ccccc1F)c1ccc(-c2cccs2)cn1
[1]
  inhibition: 80%
[2]
  CC50 at 48 h: > 50 µM

## O=C(NCCc1ccncc1)c1noc(-c2ccccc2)n1
[1]
  inhibition: 49.7%

## COc1cccc(-c2ccc(C(=O)NCCc3ccccc3F)nc2)c1
[1]
  inhibition: 53.8%

## O=C(NCCc1cccnc1)c1ccc(-c2ccccc2)cn1
[1]
  inhibition: 44.5%

## N#Cc1ccccc1-c1ccc(C(=O)NCCc2ccccc2F)nc1
[1]
  inhibition: 62.7%
[2]
  CC50 at 48 h: > 50 µM

## O=C(NCCc1ccccc1Cl)c1ccc(-c2ccccc2)nc1
[1]
  inhibition: 45.1%
